Measured values from publication PMC9771833 (International Journal for Parasitology: Drugs and Drug …, 2022).

What was measured:
[1] = test system: Plasmodium berghei NAT (atovaquone-resistant strain); experiment: 4-day suppression test in P. berghei NAT-infected ICR mice; type: in vivo
How it was run: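 Female 7-week-old ICR-1 mice (6/group) infected i.p. with 10^7 P. berghei NAT-infected erythrocytes. Dosing began 1 dpi: test compound at 10, 20 or 30 mg/kg, once daily for 4 days. Controls were DHA 10, atovaquone 4 and chloroquine 10 mg/kg, given i.v. once daily for 4 days. Parasitemia was measured daily by FACS of tail blood. Weight and survival were recorded daily to 15 dpi.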

[2] = test system: Plasmodium berghei NAT (atovaquone-resistant strain); experiment: Hematological analysis of P. berghei NAT-infected mice; type: in vivo
How it was run: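 Same P. berghei NAT-infected ICR-1 mouse model: 10^7 infected erythrocytes given i.p., test compound or control drug once daily for 4 days from 1 dpi. Blood was taken at 3, 6, 9 and 12 dpi and run on an automated blood cell counter for WBC, RBC, haemoglobin and hematocrit.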

[3] = In vitro cytotoxicity in Vero cells; type: cell-based, African green monkey (Chlorocebus sp.); conditions: African green monkey, Vero cells (kidney epithelial cells), CC50, Vero cell, mean ± SD
How it was run: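 Vero cells were pre-seeded 12 h, then exposed to serially diluted test compound or control drugs for 48 h. Viability was read with CellTiter 96 AQueous One reagent at 490 nm absorbance. CC50 was calculated from the concentration–response data.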

[4] = test system: Plasmodium falciparum 3D7; type: cell-based; conditions: 3D7 (CQ Sensitive); relative to SKM13
P. f K1 (CQ Resistant) = type: cell-based, Plasmodium falciparum; conditions: relative to SKM13
[5] = test system: eIF2α phosphorylation (ER stress response); experiment: Western blotting of phosphorylated eIF2α in trophozoite lysates; type: cell-based, Plasmodium falciparum; conditions: trophozoites treated 90 min, Western blot
How it was run: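 P. falciparum trophozoite cultures (5% hematocrit, 5% parasitemia) were plated 10–12 h, then drug-treated at 37 °C. Parasites were freed with 0.15% saponin, lysed in RIPA, run on 10% Bis-Tris SDS-PAGE and transferred to PVDF. Blots were blocked in 5% BSA and probed overnight at 4 °C with anti-phospho-eIF2α (1:1000), anti-eIF2α (1:3000) and anti-PfEF1α (5 μg/mL) as loading control. Detection used HRP secondaries and ECL.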

Row | SMILES | body weight ([1]; 4 mg/kg) | parasitemia density ([1]; 4 mg/kg i.v.) | survival rate ([1]; 4 mg/kg i.v. once a day for four days, 15 dpi, ICR mice n = 6) [%] | WBC counts ([2]; 4 mg/kg, compared with infected untreated mice (WBC increased at 9 to 12 dpi)) | CC50 at 48 h [3] [µM] | Relative SI [4] | Relative SI (P. f K1 (CQ Resistant)) | body weight ([1]; 10 mg/kg) | parasite density (parasitemia) ([1]; 10 mg/kg i.v., all observation period, p < 0.001) | WBC counts, HCT and Hgb ([2]; 10 mg/kg, infected mice, 3-12 dpi) | phosphorylation of eIF2α [5]
1 | O=C1C(O)=C([C@H]2CC[C@H](c3ccc(Cl)cc3)CC2)C(=O)c2ccccc21 [Atovaquone] | decreased | did not suppress parasitemia density | 33 | same pattern of haematological result | – | – | – | – | – | – | –
2 | CCN(CC)CCCC(C)Nc1ccnc2cc(Cl)ccc12 (centres unmarked) [Chloroquine] | – | – | – | – | 120 ± 16.4 | 20.93 | 7.81 | maintained normal mouse body weight | significantly reduced | did not affect | did not increase phosphorylation of eIF2α
3 | C[C@H]1[C@@H](O)O[C@@H]2O[C@@]3(C)CC[C@H]4[C@H](C)CC[C@@H]1[C@@]24OO3 [DHA, Dihydroartemisinin] | – | – | – | – | 31.3 ± 8.94 | 4.84 | 3.97 | – | – | – | –
